According to PubChem BioAssay AID652163 (Broad Institute, 2013):
Where “and” joins values, the source holds several entries; their conditions need not be identical. Equal entries are not always repeated. Out of some 360,000 compounds screened, about 500 (0.14%) were called active.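 Rule for the calls: active = mean inhibition of at least 70% across replicates, with every replicate also reaching that level; inconclusive = mean inhibition reaches 70% but some replicates fall short; inactive = mean inhibition below 70%.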 Many of the other results were omitted from the sample, so actives are more common in it than they were. A structure can be active in one record and inactive in another.

target: Protein S100-A4 (Homo sapiens) (UniProt P26447); assay: inhibitors of S100A4-myosin IIA peptide binding, primary screen, biochemical, fluorescence polarization, TAMRA-MyoIIA peptide (AID 652163); conditions: at 10.7 µM, stronger effect = higher value
Sequence (P26447 whole entry, looked up): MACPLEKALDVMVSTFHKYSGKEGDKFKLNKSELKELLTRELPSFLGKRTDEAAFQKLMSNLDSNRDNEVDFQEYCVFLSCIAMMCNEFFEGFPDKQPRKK
Procedure, shortened: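 Material: S100A4 monomer protein / Buffer or medium: 50 mM HEPES pH 7.2, 10 mM CaCl2, 100 mM KCl / Times: 5 min incubation before reading / Benchmarks: neutral control DMSO, positive control TFP / Reagent: labelled myosin peptide probe, 5 nM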

Question: With `CC(C)NC(=O)N(C)C[C@H]1Oc2ncc(-c3ccc(C(=O)N(C)C)cc3)cc2C(=O)N([C@H](C)CO)C[C@H]1C` as the molecule, how does the inhibition read?
Answer: -3.24% (inactive)

Question: `Cc1noc(C)c1NC(=O)Nc1ccc2c(c1)C(=O)N([C@H](C)CO)C[C@H](C)[C@@H](CN(C)S(C)(=O)=O)OCCCC[C@H](C)O2` was tested. Which inhibition did it give?
Answer: 7.29% (inactive)

Question: Which inhibition does the source give for `CN1c2ccc(-c3ccccc3)cc2[C@@H]2[C@@H](CCN2C(=O)c2ccncc2)[C@@H]1CO` here?
Answer: 0.924% (inactive)

Question: Which inhibition does the source give for `CCOc1ccc(N(CC(=O)NCCc2ccc(F)cc2)S(=O)(=O)c2ccccc2)cc1` here?
Answer: -1.04% (inactive)

Question: With `CCCNC(=O)N1C[C@H](O)COC[C@H]2O[C@@H](CC(=O)NCc3ccncn3)CC[C@@H]21` as the molecule, how does the inhibition read?
Answer: 1.59% (inactive)

Question: How did the inhibition turn out when `O=C(NCC1CC1)[C@H]1[C@H](CO)[C@H]2Cn3c(ccc(/C=C/c4ccccc4)c3=O)[C@@H]1N2C(=O)C1CCC1` was run?
Answer: 5.09% (inactive)

Question: `CCC(=O)N1C[C@H](C)[C@H](OC)CN(C)C(=O)c2ccc(NC(=O)Nc3cccc(F)c3)cc2OC[C@@H]1C` was tested. Which inhibition did it give?
Answer: -17.6% (inactive)

Question: `COc1cccc(C#Cc2cnc3c(c2)C(=O)N([C@@H](C)CO)C[C@H](C)[C@H](CN(C)CC2CC2)O3)c1` was tested. Which inhibition did it give?
Answer: -46.8% (inactive)

Question: For `CC(C)C#Cc1ccc2c(c1)O[C@@H](CN(C)C(=O)NC(C)C)[C@H](C)CN([C@H](C)CO)S2(=O)=O`, which inhibition is on record?
Answer: 106% (active)

Question: With `O=C(C[C@H]1C=C[C@H](NC(=O)NC2CCCCC2)[C@H](CO)O1)NCc1ccccc1` as the molecule, how does the inhibition read?
Answer: 11.3% (inactive)

Question: Which inhibition does the source give for `C[C@@H]1CN([C@H](C)CO)C(=O)c2cccc(NC(=O)C3CCCCC3)c2O[C@@H]1CN(C)C(=O)NC1CCCCC1` here?
Answer: 1.54% (inactive)

Question: `O=C(C[C@H]1CC[C@@H]2[C@H](COC[C@H](O)CN2CCC(F)(F)F)O1)NCC1CC1` was tested. Which inhibition did it give?
Answer: -3.95% (inactive)

Question: With `CN(C)CC(=O)N[C@H]1CC[C@@H](CCNC(=O)C2CCCC2)O[C@@H]1CO` as the molecule, how does the inhibition read?
Answer: 4.07% (inactive)

Question: With `COCCNC(=O)[C@H]1[C@H](CO)[C@H]2Cn3c(ccc(-c4ccccc4F)c3=O)[C@H]2N1C(=O)C1CCC1` as the molecule, how does the inhibition read?
Answer: -0.238% (inactive)

Question: For `Cc1cccc(S(=O)(=O)N2C[C@@H]3[C@H](c4ccccc42)[C@H](CO)N3CC2CCOCC2)c1`, which inhibition is on record?
Answer: 86.4% (active)

Question: How did the inhibition turn out when `C=CCN1C(=O)[C@]2(O[C@H](CCn3cc(CCO)nn3)[C@@H]([Si](C)(C)c3ccc(OC)cc3)[C@@H]2C)c2cc(N3CCOC3=O)ccc21` was run?
Answer: 10.3% (inactive)

Question: How did the inhibition turn out when `CC(C)NC(=O)N(C)C[C@@H]1Oc2ccc(NC(=O)C3CCCCC3)cc2CC(=O)N([C@H](C)CO)C[C@@H]1C` was run?
Answer: 1.64% (inactive)

Question: Which inhibition does the source give for `CO[C@H]1CC[C@H]2CCN(C)C(=O)C[C@@H](c3ccccc3)CN(C)C(=O)c3cccc(C#N)c3OC[C@@H]1O2` here?
Answer: 0.912% (inactive)

Question: Which inhibition does the source give for `C[C@@H]1CN([C@H](C)CO)C(=O)CCCn2cc(nn2)CO[C@H]1CN(C)S(C)(=O)=O` here?
Answer: -42.7% (inactive) and 116% (active) and -0.12% (inactive)

Question: With `COc1ccccc1-c1cnc2c(c1)C(=O)N([C@H](C)CO)C[C@H](C)[C@@H](CN(C)CC1CCOCC1)O2` as the molecule, how does the inhibition read?
Answer: -8.2% (inactive)

Question: For `CCCNC(=O)Nc1ccc2c(c1)OC[C@H](C)N(C(=O)C1CCC1)C[C@H](C)[C@@H](OC)CN(C)C2=O`, which inhibition is on record?
Answer: -7.21% (inactive)

Question: Which inhibition does the source give for `CO[C@H]1CN(C)C(=O)c2ccc(NC(=O)Nc3ccc4c(c3)OCO4)cc2OC[C@H](C)NC[C@H]1C` here?
Answer: 6.05% (inactive)

Question: With `CN(C)C(=O)[C@@H]1[C@@H](CO)[C@@H]2Cn3c(ccc(C4=CCCC4)c3=O)[C@H]1N2Cc1ccccn1` as the molecule, how does the inhibition read?
Answer: 6.14% (inactive)

Question: Which inhibition does the source give for `C[C@H]1CN([C@@H](C)CO)C(=O)c2cccc(NC(=O)Nc3ccccc3)c2O[C@@H]1CN(C)C(=O)Nc1cccc2ccccc12` here?
Answer: 8.48% (inactive)

Question: With `CO[C@@H]1CN(C)C(=O)c2cc(NC(=O)c3ccccc3)ccc2OC[C@H](C)N(C(=O)CN(C)C)C[C@H]1C` as the molecule, how does the inhibition read?
Answer: -0.975% (inactive)

Question: For `CN(C)C(=O)C[C@H]1C[C@@H]2c3cc(NC(=O)NC4CCCCC4)ccc3O[C@@H]2[C@@H](CO)O1`, which inhibition is on record?
Answer: 12.2% (inactive)

Question: How did the inhibition turn out when `C[C@H]1CN([C@@H](C)CO)C(=O)CCCn2cc(nn2)CO[C@@H]1CN(C)S(=O)(=O)c1cccs1` was run?
Answer: 1.44% (inactive) and -0.084% (inactive)

Question: With `O=C(C[C@H]1CC[C@H]2[C@@H](COC[C@@H](O)CN2C(=O)Nc2ccc(C(F)(F)F)cc2)O1)NC1Cc2ccccc2C1` as the molecule, how does the inhibition read?
Answer: 9.1% (inactive)

Question: `O=C(Nc1ccc(F)cc1)N1C[C@H]2[C@@H](c3ccccc31)[C@@H](CO)N2Cc1cocn1` was tested. Which inhibition did it give?
Answer: -2.03% (inactive)

Question: For `COC(=O)c1c(NC(=O)CSc2nncs2)sc2c1CCCCC2`, which inhibition is on record?
Answer: -2.13% (inactive)

Question: How did the inhibition turn out when `COCC(=O)N1[C@H](CO)[C@H](c2ccccc2)C12CN(C(=O)NC1CCCCC1)C2` was run?
Answer: 14.7% (inactive)

Question: `C[C@@H]1CN([C@@H](C)CO)C(=O)c2c(c3ccccc3n2C)-c2ccccc2CO[C@@H]1CN(C)Cc1ccc2c(c1)OCCN2C` was tested. Which inhibition did it give?
Answer: 1.33% (inactive)

Question: With `COc1ccc(CN(C)C[C@H]2Oc3c(NC(=O)Nc4ccccc4)cccc3C(=O)N([C@@H](C)CO)C[C@@H]2C)cc1` as the molecule, how does the inhibition read?
Answer: 91.2% (active)

Question: How did the inhibition turn out when `C[C@H](CO)N1C[C@H](C)[C@@H](CN(C)C(=O)Nc2ccccc2)Oc2ncc(C3=CCCC3)cc2C1=O` was run?
Answer: 2.15% (inactive)

Question: `C[C@@H]1CN([C@@H](C)CO)C(=O)Cc2cc(NS(C)(=O)=O)ccc2O[C@@H]1CN(C)Cc1ccc2c(c1)OCO2` was tested. Which inhibition did it give?
Answer: -41.9% (inactive)

Question: For `CN(C)C(=O)c1ccc(-c2ccc([C@@H]3[C@H](C#N)N(C(=O)C4CC4)[C@H]3CO)cc2)cc1`, which inhibition is on record?
Answer: -6.47% (inactive)

Question: With `Cc1noc(C)c1NC(=O)Nc1ccc2c(c1)C(=O)N([C@H](C)CO)C[C@@H](C)[C@H](CN(C)S(=O)(=O)c1ccc(Cl)cc1)OCCCC[C@H](C)O2` as the molecule, how does the inhibition read?
Answer: -9.02% (inactive)

Question: `O=C(C[C@@H]1CC[C@@H]2[C@H](COC[C@H](O)CN2C(=O)c2ccc3c(c2)OCO3)O1)NC1CCCC1` was tested. Which inhibition did it give?
Answer: 6.17% (inactive)

Question: For `CCC(=O)N1CC2(CN(Cc3ccc(Cl)cc3)C2)c2c([nH]c3cc(OC)ccc23)[C@@H]1CO`, which inhibition is on record?
Answer: -4.36% (inactive)

Question: With `C[C@@H]1CN([C@@H](C)CO)C(=O)c2cc(NS(C)(=O)=O)ccc2O[C@@H]1CN(C)C(=O)Nc1ccccc1` as the molecule, how does the inhibition read?
Answer: -7.83% (inactive)
